This note sets out measurements from ChEMBL document CHEMBL2311488 (Bioorg Med Chem Lett, 2013).

One data set is filed under the species Rattus norvegicus. The data set is described as follows: in vitro. The note with it: liver microsomes.
Data set [1] deals with Mus musculus. The experiment in a line: Antiobesity activity against DIO mouse assessed as reduction of body weight administered as po bid measured for 21 days. In kind it is functional, organism-based. Summed up: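 Diet-induced obese mice were dosed orally for 21 days, with body weight gain compared against a control group (n = 7).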
A short description of a further data set: physchem. The note with it: pH 6.8.
A short description of data set [2]: Drug uptake in mouse CSF at 0.5 mg/kg, iv at 30 mins. It counts as ADME, organism-based, Cerebrospinal fluid. The note with it: read-out: Drug uptake. Further details: dose 0.5 mg/kg, route intravenous. The essentials: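 CSF drug concentration was measured 30 min after a 0.5 mg/kg intravenous dose.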
Data set [3] concerns Mus musculus. The experiment in a line: Antiobesity activity in DIO mouse assessed as reduction of [cPP1to7, NPY19 to 23, Ala31, Aib32, Gln42]-induced food intake at 12.5 mg/kg, po administered 1 hr prior to [cPP1to7, NPY19 to 23, Ala31, Aib32, Gln42] induction measured after 2 hrs relative to vehicle-treated control. It counts as functional. Further details: scale not given: the % may be the effect or the level left. Summed up:
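Mice received oral compound at 12.5 mg/kg 1 h before treatment with a Y5-selective agonist peptide. Food intake was then compared with the increase the agonist induces.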

In data set [4] the target is T1, Neuropeptide Y receptor type 5 (Mus musculus, UniProt O70342).
T1 sequence (O70342 whole entry): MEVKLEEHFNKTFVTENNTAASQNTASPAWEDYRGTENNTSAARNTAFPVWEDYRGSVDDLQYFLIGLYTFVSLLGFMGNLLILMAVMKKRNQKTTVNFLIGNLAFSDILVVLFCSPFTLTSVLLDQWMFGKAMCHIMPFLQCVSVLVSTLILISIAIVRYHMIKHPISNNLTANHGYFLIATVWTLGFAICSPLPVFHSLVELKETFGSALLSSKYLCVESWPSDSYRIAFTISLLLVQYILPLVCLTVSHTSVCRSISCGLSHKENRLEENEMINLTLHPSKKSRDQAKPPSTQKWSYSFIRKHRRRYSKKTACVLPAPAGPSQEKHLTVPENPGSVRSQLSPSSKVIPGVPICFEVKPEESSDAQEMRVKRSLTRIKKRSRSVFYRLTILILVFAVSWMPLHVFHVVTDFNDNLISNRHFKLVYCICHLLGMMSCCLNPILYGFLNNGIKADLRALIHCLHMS
The experiment in a line: Displacement of [125I]PYY from mouse NPY-Y5 receptor.

The test system of data set [5] is Mus musculus. The data set is described as follows: Toxicity in mouse assessed as appearance of abnormal behavior at 6.25 to 25 mg/kg, po bid measured for 21 days. It counts as organism-based. Also on record: dose 6.25-25 mg/kg, route oral. The note with it: in vivo, 504 h. The essentials:
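Diet-induced obese mice were given compound orally for 21 days and watched for abnormal behavior during dosing.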

A short description of the next data set: in vitro. The note with it: human, liver microsomes.

The structures appear in SMILES notation. In brackets after ≈: the same amount, converted by molar mass. Where only a bound is given, the exact number is not on record here.

`CCS(=O)(=O)c1ccc2[nH]c(Oc3ccc(-c4ccccc4)nc3)nc2c1`: the share remaining at 0.5 h is > 99.9% in the data set listed under Rattus norvegicus and 98.6% in “in vitro”. Also, the Activity result is “Dose-dependent effect” with Mus musculus [1], 50.8% with Mus musculus [3] and “Non-toxic” in the data set on Mus musculus [5]. In addition, in “physchem”, the kinetic solubility was 39.7 µM (≈ 15.1 µg/mL). Further, the concentration at 0.5 h in data set [2] was determined as 2.9 ng/mL. The IC50 in data set [4] was 2.92 nM.

Consider `CCS(=O)(=O)c1ccc2nc(Cc3ccc(-c4ccccc4)cc3)[nH]c2c1`, for which the amount remaining at 0.5 h in the data set listed under Rattus norvegicus came out at 74.3%; in the data set “in vitro” it was 87.6%. The same compound gave a solubility (kinetic) in the data set “physchem” of 3 µM (≈ 1.13 µg/mL). Also, the IC50 in data set [4] is 112 nM.

As for `CCS(=O)(=O)c1ccc2nc(OCC(F)(F)c3ccccc3)[nH]c2c1`, the share remaining at 0.5 h is 83.8% in the data set listed under Rattus norvegicus and 97.9% in “in vitro”. Also, the kinetic solubility in “physchem” is > 50 µM. The concentration at 0.5 h in data set [2] amounted to 1.7 ng/mL. The 50% inhibitory concentration (IC50) in data set [4] turned out to be 4.39 nM.

Take `CCS(=O)(=O)c1ccc2[nH]c(C(=O)c3ccc(-c4ccccc4)cc3)nc2c1`: the share remaining at 0.5 h in the data set listed under Rattus norvegicus and in the data set “in vitro” was > 99.9% in each case. The kinetic solubility in “physchem” turned out to be 0.3 µM (≈ 0.117 µg/mL). The IC50 in data set [4] was determined as 2.61 nM.

On to `CCS(=O)(=O)c1ccc2nc(Oc3ccc(-c4ccccc4)cn3)[nH]c2c1`, for which the results for the fraction remaining at 0.5 h in the data set filed under Rattus norvegicus and in “in vitro” were > 99.9% and 89.2%, respectively. This compound had a kinetic solubility in the data set “physchem” of 45.2 µM (≈ 17.2 µg/mL). For the same compound, in data set [4], the IC50 was 96.4 nM.

Turning to `CCS(=O)(=O)c1ccc2nc(Oc3cccc(OC(F)(F)F)c3)[nH]c2c1`, the figures for the fraction remaining at 0.5 h in the data set listed under Rattus norvegicus and in the data set “in vitro” were 86.2% and 97.1%, respectively. The kinetic solubility in “physchem” is > 50 µM. The IC50 in data set [4] came out at 7.11 nM.

With `CCS(=O)(=O)c1ccc2[nH]c(Oc3ccc(OC(F)(F)F)cc3)nc2c1`, the amount remaining at 0.5 h in the data set filed under Rattus norvegicus turned out to be 91.6%; in the data set “in vitro”, 92.8%. For the same compound, in the data set “physchem”, the solubility (kinetic) is > 50 µM. Further, the IC50 in data set [4] was found to be 22.4 nM.

As for `CCS(=O)(=O)c1ccc2[nH]c(Oc3cccc(-c4ccccc4)c3)nc2c1`, the figures for the share remaining at 0.5 h in the data set filed under Rattus norvegicus and in “in vitro” were 77.3% and 29.1%, respectively. Further, the solubility (kinetic) in the data set “physchem” turned out to be 4.2 µM (≈ 1.59 µg/mL). The compound also registered an IC50 in data set [4] of 9.55 nM.

As to `CCS(=O)(=O)c1ccc2[nH]c(Oc3ccc(-c4ccccn4)cc3)nc2c1`, the kinetic solubility in the data set “physchem” was > 50 µM. Moreover, the IC50 in data set [4] worked out at 4.07 nM.

In the case of `CCS(=O)(=O)c1ccc2[nH]c(SCc3cccc(Cl)c3)nc2c1`, the fraction remaining at 0.5 h in the data set listed under Rattus norvegicus is 0.13%; in “in vitro” it was 63.7%. The same compound yielded a kinetic solubility in “physchem” of 27.5 µM (≈ 10.1 µg/mL). Further, the IC50 in data set [4] came out at 12.1 nM.

Regarding `CCS(=O)(=O)c1ccc2nc(Oc3ccc(C(F)(F)F)cc3)[nH]c2c1`, the share remaining at 0.5 h is 86.9% in the data set filed under Rattus norvegicus and 95.2% in the data set “in vitro”. Besides, in the data set “physchem”, the kinetic solubility is > 50 µM. Also, the concentration for half-maximal inhibition (IC50) in data set [4] was 98.1 nM.

For `CCS(=O)(=O)c1ccc2nc(OCCc3ccccc3)[nH]c2c1`, the fraction remaining at 0.5 h in the data set filed under Rattus norvegicus came out at 37.6%; in “in vitro” it was 88.1%. For the same compound, the kinetic solubility in “physchem” is > 50 µM. For the same compound, in data set [4], the half-inhibitory concentration (IC50) worked out at 25 nM.

Consider `CCS(=O)(=O)c1ccc2[nH]c(Oc3ccccc3C(F)(F)F)nc2c1`, for which the solubility (kinetic) in the data set “physchem” was > 50 µM. In data set [4], this compound yielded an IC50 of 3190 nM.

For `CCS(=O)(=O)c1ccc2[nH]c(Oc3ccc(-c4ccccc4)cc3)nc2c1`, the amount remaining at 0.5 h in the data set listed under Rattus norvegicus and in “in vitro” was > 99.9% throughout. In “physchem”, this compound came in with a solubility (kinetic) of 2.5 µM (≈ 0.946 µg/mL). Also, the IC50 in data set [4] amounted to 2.82 nM.

For the compound `CCS(=O)(=O)c1ccc2nc(OCc3cccc(Cl)c3)[nH]c2c1`, the fraction remaining at 0.5 h in the data set listed under Rattus norvegicus stood at 37.9%; in “in vitro”, 88.5%. Also, in “physchem”, the kinetic solubility amounted to 49.9 µM (≈ 17.5 µg/mL). In addition, the IC50 in data set [4] came to 80.4 nM.

`CCS(=O)(=O)c1ccc2nc(C(F)(F)c3ccc(-c4ccccc4)cc3)[nH]c2c1`: the share remaining at 0.5 h came to 78.3% in the data set filed under Rattus norvegicus and 0.1% in “in vitro”. In the data set “physchem”, this compound had a solubility (kinetic) of 0.3 µM (≈ 0.124 µg/mL). In data set [4], the 50% inhibitory concentration (IC50) was determined as 48.6 nM.

Consider `CCS(=O)(=O)c1ccc2[nH]c(O[C@H]3CC[C@H](c4ccccc4)CC3)nc2c1`, for which the share remaining at 0.5 h was 93.8% in the data set filed under Rattus norvegicus and > 99.9% in “in vitro”. The same compound had a solubility (kinetic) in the data set “physchem” of 6.1 µM (≈ 2.35 µg/mL). For the same compound, in data set [4], the IC50 worked out at 3.75 nM.

For the compound `CCS(=O)(=O)c1ccc2[nH]c(Oc3cccc(C(F)(F)F)c3)nc2c1`, the share remaining at 0.5 h in the data set listed under Rattus norvegicus is 88.4%; in the data set “in vitro”, > 99.9%. In “physchem”, the kinetic solubility was > 50 µM. In data set [4], this compound registered a 50% inhibitory concentration (IC50) of 41.2 nM.

For `CCS(=O)(=O)c1ccc2[nH]c(C3(c4ccc(-c5ccccc5)cc4)CC3)nc2c1`, the amount remaining at 0.5 h worked out at 81.3% in the data set listed under Rattus norvegicus and 88.5% in “in vitro”. The compound also registered a kinetic solubility in “physchem” of 0.5 µM (≈ 0.201 µg/mL). The IC50 in data set [4] is 608 nM.
